Results reported in ChEMBL document CHEMBL3352689 (J Med Chem, 2014).
Converted amounts (≈) assume the structure as drawn.

How the values were obtained:
Neutrophil collagenase = Neutrophil collagenase (Homo sapiens, UniProt P22894); assay: Inhibition of human recombinant MMP8 using Cy3-PLGLK(Cy5Q)AR-NH2 as substrate after 40 mins by spectrofluorimetry
[1] = target: Voltage-gated inwardly rectifying potassium channel KCNH2 (Homo sapiens, UniProt Q12809); assay: Inhibition of human ERG
[2] = Apparent permeability in human Caco2 cells; assay type: ADME, cell-based; settings: Caco-2
Rattus norvegicus = assay: Intrinsic clearance in iv dosed rat; assay type: ADME, organism-based; settings: in vivo
[3] = target: Matrix metalloproteinase-9 (Homo sapiens, UniProt P14780); assay: Inhibition of human recombinant MMP9 using Cy3-PLGLK(Cy5Q)AR-NH2 as substrate after 40 mins by spectrofluorimetry
Sequence of Matrix metalloproteinase-9 (P14780 whole entry): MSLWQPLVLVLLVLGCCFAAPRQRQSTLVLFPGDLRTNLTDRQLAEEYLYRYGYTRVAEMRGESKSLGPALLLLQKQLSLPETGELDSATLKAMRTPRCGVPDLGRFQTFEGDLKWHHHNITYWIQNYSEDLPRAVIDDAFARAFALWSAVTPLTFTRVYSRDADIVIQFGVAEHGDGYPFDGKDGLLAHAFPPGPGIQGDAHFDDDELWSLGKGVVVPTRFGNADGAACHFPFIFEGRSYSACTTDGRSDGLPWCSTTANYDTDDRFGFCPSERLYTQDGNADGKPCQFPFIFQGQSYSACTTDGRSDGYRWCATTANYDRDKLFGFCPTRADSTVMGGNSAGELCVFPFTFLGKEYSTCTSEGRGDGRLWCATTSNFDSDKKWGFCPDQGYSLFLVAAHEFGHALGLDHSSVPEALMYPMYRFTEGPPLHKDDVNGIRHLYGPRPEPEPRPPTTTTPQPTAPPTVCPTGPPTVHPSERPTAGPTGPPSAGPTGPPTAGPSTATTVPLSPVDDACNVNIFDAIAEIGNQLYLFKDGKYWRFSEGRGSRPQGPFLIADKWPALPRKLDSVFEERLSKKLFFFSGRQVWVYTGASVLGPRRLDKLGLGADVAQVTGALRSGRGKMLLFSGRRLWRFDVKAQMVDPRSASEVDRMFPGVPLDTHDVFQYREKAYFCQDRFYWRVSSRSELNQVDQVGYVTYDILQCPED

Matrilysin = target: T1, Matrilysin (Homo sapiens, UniProt P09237); assay: Inhibition of human recombinant MMP7 using Cy3-PLGLK(Cy5Q)AR-NH2 as substrate after 40 mins by spectrofluorimetry
T1 sequence (P09237 whole entry): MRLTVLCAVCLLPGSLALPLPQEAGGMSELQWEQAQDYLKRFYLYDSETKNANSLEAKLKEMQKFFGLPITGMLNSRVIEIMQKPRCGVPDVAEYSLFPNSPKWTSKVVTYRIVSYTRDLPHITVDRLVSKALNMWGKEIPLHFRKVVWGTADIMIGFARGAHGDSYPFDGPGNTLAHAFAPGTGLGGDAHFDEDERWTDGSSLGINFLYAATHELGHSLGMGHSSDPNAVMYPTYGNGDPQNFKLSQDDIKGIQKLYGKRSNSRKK

[4] = Inhibition of cytochrome P450 (unknown origin); assay type: ADME; settings: human
[5] = target: 72 kDa type IV collagenase (Homo sapiens, UniProt P08253); assay: Inhibition of human recombinant MMP2 using Cy3-PLGLK(Cy5Q)AR-NH2 as substrate after 40 mins by spectrofluorimetry
Sequence of 72 kDa type IV collagenase (P08253 whole entry): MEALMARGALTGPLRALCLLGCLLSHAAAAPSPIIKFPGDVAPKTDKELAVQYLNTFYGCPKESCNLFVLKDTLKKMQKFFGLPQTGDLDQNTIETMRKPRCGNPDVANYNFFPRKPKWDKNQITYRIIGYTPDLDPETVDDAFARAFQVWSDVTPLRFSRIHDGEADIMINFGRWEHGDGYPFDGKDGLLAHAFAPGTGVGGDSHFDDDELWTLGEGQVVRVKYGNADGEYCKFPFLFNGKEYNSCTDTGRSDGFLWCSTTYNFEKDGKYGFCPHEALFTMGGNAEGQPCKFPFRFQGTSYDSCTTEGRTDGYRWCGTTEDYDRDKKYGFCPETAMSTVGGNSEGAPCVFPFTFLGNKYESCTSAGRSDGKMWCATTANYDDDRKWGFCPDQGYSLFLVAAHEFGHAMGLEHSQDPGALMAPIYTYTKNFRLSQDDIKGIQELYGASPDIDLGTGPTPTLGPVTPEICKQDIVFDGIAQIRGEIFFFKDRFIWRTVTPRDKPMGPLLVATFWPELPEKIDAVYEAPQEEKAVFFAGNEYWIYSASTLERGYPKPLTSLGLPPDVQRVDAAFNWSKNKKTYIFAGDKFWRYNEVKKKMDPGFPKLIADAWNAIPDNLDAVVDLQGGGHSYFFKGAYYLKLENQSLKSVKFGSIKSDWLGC

Liver microsome = assay: Metabolic stability in rat liver microsomes; assay type: ADME
Method in brief: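 The free acid was incubated with hepatic microsomes of each species. Stability is reported as clearance in μL/min/mg microsomal protein.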

Stromelysin-2 = Stromelysin-2 (Homo sapiens, UniProt P09238); assay: Inhibition of human recombinant MMP10 using Cy3-PLGLK(Cy5Q)AR-NH2 as substrate after 40 mins by spectrofluorimetry
Sequence of Stromelysin-2 (P09238 whole entry): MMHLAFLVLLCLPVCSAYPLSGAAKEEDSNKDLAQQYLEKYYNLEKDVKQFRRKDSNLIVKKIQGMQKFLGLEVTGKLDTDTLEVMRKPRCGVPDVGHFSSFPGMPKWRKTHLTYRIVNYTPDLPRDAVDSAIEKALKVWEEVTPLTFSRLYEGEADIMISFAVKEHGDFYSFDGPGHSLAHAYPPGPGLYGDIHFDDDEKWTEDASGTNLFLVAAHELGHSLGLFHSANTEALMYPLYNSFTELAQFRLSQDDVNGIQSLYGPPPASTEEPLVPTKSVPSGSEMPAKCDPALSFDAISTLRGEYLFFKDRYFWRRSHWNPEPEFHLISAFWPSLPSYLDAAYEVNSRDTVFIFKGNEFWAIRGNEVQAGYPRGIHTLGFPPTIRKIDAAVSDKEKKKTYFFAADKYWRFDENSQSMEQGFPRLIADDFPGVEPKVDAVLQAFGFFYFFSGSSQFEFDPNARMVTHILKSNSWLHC

Collagenase 3 = Collagenase 3 (Homo sapiens, UniProt P45452); assay: Inhibition of human recombinant MMP13 using Cy3-PLGLK(Cy5Q)AR-NH2 as substrate after 40 mins by spectrofluorimetry
[6] = target: Matrix metalloproteinase-14 (Homo sapiens, UniProt P50281); assay: Inhibition of human recombinant GST-tagged MMP14 using Cy3-PLGLK(Cy5Q)AR-NH2 as substrate after 40 mins by spectrofluorimetry
[7] = Solubility of the compound in Britton-Robinson buffer at pH 7; assay type: physicochemical
[8] = target: Disintegrin and metalloproteinase domain-containing protein 17 (Homo sapiens, UniProt P78536); assay: Inhibition of human recombinant TACE using Cy3-PLAQAV(Cy5Q-L-2,3-diaminopropionic acid)-RSSSRNH2 as substrate after 40 mins by spectrofluorimetry
Sequence of Disintegrin and metalloproteinase domain-containing protein 17 (P78536 whole entry, the tested form may be a part): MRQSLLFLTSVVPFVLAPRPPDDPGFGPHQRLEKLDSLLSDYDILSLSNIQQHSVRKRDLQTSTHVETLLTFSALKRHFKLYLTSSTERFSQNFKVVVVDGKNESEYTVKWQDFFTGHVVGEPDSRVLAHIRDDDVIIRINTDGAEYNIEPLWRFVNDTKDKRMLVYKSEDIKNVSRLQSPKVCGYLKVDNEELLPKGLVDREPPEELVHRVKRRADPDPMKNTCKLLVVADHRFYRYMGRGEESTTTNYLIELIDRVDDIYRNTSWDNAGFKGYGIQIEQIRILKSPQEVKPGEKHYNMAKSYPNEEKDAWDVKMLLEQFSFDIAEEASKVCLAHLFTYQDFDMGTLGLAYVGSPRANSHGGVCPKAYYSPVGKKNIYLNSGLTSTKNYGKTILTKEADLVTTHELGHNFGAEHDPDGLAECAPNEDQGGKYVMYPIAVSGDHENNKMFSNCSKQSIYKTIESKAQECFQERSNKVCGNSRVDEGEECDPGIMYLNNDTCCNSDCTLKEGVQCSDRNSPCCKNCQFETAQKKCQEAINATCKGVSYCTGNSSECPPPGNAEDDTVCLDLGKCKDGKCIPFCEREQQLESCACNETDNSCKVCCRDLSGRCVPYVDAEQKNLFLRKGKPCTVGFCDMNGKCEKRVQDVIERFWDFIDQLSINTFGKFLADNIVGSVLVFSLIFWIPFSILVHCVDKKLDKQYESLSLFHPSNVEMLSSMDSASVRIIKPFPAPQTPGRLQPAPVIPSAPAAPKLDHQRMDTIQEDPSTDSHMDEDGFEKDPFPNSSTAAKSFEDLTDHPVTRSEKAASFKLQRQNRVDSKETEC

[9] = Solubility of the compound in water; assay type: physicochemical; settings: buffer
Interstitial collagenase = target: T2, Interstitial collagenase (Homo sapiens, UniProt P03956); assay: Inhibition of human recombinant MMP1 using Cy3-PLGLK(Cy5Q)AR-NH2 as substrate after 40 mins by spectrofluorimetry
T2 sequence (P03956 whole entry): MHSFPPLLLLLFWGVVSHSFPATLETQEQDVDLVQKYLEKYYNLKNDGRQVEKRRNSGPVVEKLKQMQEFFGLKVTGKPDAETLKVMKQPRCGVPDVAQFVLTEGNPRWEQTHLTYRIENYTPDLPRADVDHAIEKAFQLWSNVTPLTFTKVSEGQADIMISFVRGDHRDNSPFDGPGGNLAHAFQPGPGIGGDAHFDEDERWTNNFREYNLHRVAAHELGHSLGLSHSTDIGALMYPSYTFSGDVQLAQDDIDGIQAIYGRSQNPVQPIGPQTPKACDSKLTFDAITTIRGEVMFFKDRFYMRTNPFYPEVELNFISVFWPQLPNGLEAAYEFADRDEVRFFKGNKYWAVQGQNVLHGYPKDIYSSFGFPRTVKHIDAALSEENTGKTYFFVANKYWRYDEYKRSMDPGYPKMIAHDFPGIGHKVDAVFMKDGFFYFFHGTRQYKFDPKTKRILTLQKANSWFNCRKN
Method in brief: (§1)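 Human recombinant pro-enzymes were activated with 1 mM APMA at 37 °C, for 2 h (MMP-1) or 18 h (MMP-3). Reactions were stopped with EDTA and read at […] nm. Activity was scaled to no-inhibitor and EDTA controls, and IC50 obtained by iterative fitting.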

Stromelysin-1 = Stromelysin-1 (Homo sapiens, UniProt P08254); assay: Inhibition of human recombinant MMP3 using Cy3-PLGLK(Cy5Q)AR-NH2 as substrate after 40 mins by spectrofluorimetry; method in brief: as §1
Sequence of Stromelysin-1 (P08254 whole entry): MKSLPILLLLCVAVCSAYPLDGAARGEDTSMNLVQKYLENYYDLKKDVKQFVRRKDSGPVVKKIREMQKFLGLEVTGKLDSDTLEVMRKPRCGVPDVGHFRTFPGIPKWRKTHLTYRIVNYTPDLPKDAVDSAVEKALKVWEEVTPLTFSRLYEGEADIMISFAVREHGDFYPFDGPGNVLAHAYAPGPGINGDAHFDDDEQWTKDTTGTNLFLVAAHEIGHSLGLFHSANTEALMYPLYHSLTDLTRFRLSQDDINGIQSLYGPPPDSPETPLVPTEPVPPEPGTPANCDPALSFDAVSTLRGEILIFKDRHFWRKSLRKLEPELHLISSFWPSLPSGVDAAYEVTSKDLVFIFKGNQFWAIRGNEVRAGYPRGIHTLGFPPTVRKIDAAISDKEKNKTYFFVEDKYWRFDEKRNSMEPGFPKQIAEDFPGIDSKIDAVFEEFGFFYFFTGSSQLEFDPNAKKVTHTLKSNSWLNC

Sequence of Voltage-gated inwardly rectifying potassium channel KCNH2 (Q12809 whole entry): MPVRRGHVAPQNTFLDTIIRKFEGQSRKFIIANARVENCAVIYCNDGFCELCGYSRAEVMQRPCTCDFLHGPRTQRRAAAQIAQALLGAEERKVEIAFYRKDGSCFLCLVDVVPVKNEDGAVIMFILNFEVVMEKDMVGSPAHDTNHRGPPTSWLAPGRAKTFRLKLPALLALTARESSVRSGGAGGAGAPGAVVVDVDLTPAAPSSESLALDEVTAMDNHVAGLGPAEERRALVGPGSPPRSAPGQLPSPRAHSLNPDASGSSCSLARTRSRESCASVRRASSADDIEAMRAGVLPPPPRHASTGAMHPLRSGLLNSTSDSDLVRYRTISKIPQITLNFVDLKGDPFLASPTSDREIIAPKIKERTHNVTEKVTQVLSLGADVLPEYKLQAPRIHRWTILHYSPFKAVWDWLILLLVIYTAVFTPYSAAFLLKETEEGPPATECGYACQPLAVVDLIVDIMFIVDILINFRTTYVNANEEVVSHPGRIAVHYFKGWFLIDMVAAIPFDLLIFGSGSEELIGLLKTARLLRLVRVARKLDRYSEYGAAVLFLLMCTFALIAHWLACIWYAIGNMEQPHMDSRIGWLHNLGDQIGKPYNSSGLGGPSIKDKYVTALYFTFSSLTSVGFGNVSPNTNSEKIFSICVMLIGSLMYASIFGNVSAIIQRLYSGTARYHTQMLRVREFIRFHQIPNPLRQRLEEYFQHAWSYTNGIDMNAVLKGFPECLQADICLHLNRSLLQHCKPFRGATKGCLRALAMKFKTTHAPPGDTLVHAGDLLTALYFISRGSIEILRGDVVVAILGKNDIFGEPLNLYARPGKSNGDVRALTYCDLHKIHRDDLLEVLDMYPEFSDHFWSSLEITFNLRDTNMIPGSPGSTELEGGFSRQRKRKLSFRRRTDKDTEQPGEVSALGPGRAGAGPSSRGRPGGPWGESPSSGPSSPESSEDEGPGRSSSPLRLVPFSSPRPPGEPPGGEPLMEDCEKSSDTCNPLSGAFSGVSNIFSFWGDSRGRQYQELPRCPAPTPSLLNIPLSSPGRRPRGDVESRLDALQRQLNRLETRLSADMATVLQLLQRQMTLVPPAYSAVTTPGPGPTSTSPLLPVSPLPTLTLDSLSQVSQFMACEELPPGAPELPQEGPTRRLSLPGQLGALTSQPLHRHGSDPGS
Sequence of Neutrophil collagenase (P22894 whole entry): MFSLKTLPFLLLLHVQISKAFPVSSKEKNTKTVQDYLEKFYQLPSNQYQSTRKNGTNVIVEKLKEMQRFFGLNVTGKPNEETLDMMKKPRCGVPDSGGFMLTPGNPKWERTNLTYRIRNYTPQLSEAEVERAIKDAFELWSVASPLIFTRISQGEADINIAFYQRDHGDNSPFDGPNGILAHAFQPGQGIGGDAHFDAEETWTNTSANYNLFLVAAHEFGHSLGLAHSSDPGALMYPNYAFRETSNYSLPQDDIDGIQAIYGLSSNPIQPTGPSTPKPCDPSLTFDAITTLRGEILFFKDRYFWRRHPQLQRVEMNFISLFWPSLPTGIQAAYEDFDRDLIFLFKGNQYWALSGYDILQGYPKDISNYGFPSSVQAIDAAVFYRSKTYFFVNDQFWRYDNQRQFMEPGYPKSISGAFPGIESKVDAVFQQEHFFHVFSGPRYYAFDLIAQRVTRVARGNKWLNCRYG

COc1cccc(CNC(=O)c2nc3ccc(F)c(OCCc4ccc(C(=O)O)cc4)c3c(=O)[nH]2)c1
IC50 (Neutrophil collagenase): 720 nM | inhibition (INH) [1]: Not Active | Papp [2]: 4.77 ×10⁻⁶ cm/s | CL (Rattus norvegicus): 1.7 L/h/kg | IC50 [3]: > 10 µM | IC50 (Matrilysin): > 10 µM | inhibition (INH) [4]: Not Active | IC50 [5]: 5.3 µM | Microsomal clearance (Liver microsome): 70 µL/min/mg | IC50 (Stromelysin-2): 160 nM | IC50 (Collagenase 3): 3.9 pM | IC50 [6]: > 10 µM | solubility [7]: 0.7 µg/mL (≈ 1.42 µM) | IC50 [8]: > 10 µM | solubility [9]: Insoluble | IC50 (Interstitial collagenase): > 10 µM | IC50 (Stromelysin-1): 4 µM
